Measured values from ChEMBL document CHEMBL2062487, “Design, synthesis and evaluation of clinafloxacin triazole hybrids as a new type of antibacterial and antifungal agents” (2012).
Values after ≈ are worked out from the molar mass of the structure shown.

Tests used:
[1] = test system: Staphylococcus aureus; assay: Antibacterial activity against methicillin-resistant Staphylococcus aureus N 315 by two fold broth dilution method; type: functional; conditions: N315
Summary of the method: (§1)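 Twofold broth dilution in 96-well microtest plates following NCCLS guidance. Endpoint is the MIC (µg/mL), the lowest concentration that inhibits growth. Clinafloxacin, chloramphenicol and fluconazole served as positive controls.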

[2] = test system: Shigella dysenteriae; assay: Antibacterial activity against Shigella dysenteriae by two fold broth dilution method; type: functional; summary of the method: as §1
[3] = test system: Bacillus subtilis; assay: Antibacterial activity against Bacillus subtilis ATCC 6633 by two fold broth dilution method; type: functional
Summary of the method: (§2)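 MIC was determined by twofold broth dilution in microplates, following NCCLS recommendations. Clinafloxacin, chloramphenicol and fluconazole served as positive controls. Values are given in μg/mL.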

[4] = test system: Pseudomonas aeruginosa; assay: Antibacterial activity against Pseudomonas aeruginosa by two fold broth dilution method; type: functional; summary of the method: as §2
[5] = test system: Micrococcus luteus; assay: Antibacterial activity against Micrococcus luteus ATCC 4698 by two fold broth dilution method; type: functional; conditions: NCTC 2665; summary of the method: as §2
[6] = test system: Staphylococcus aureus; assay: Antibacterial activity against Staphylococcus aureus ATCC […] by two fold broth dilution method; type: functional; summary of the method: as §2
[7] = test system: Candida albicans; assay: Antifungal activity against Candida albicans ATCC 76615 by two fold broth dilution method; type: functional; summary of the method: as §2
[8] = test system: Escherichia coli; assay: Antibacterial activity against Escherichia coli JM109 by two fold broth dilution method; type: functional; summary of the method: as §2
[9] = Antibacterial activity against Bacillus proteus by two fold broth dilution method; type: functional; summary of the method: as §2
[10] = test system: Candida; assay: Antifungal activity against Candida mycoderma by two fold broth dilution method; type: functional; summary of the method: as §2
[11] = test system: Bacillus; assay: Ratio of clinafloxacin MIC to compound MIC for Bacillus proteus; type: functional
[12] = test system: Micrococcus luteus; assay: Ratio of chloramphenicol MIC to compound MIC for Micrococcus luteus ATCC 4698; type: functional, NCTC 2665

| Structure (SMILES) | MIC [1] [µg/mL] | MIC [2] [µg/mL] | MIC [3] [µg/mL] | MIC [4] [µg/mL] | MIC [5] [µg/mL] | MIC [6] [µg/mL] | MIC [7] [µg/mL] | MIC [8] [µg/mL] | MIC [9] [µg/mL] | MIC [10] [µg/mL] | Ratio [11] | Ratio [12] |
| --- | --- | --- | --- | --- | --- | --- | --- | --- | --- | --- | --- | --- |
| Fc1ccc(C2(Cn3cncn3)CO2)c(F)c1 (racemic) | 128 (≈ 540 µM) | 32 (≈ 135 µM) | 16 (≈ 67.5 µM) | 16 (≈ 67.5 µM) | 32 (≈ 135 µM) | 256 (≈ 1080 µM) | 64 (≈ 270 µM) | 32 (≈ 135 µM) | 32 (≈ 135 µM) | 8 (≈ 33.7 µM) |  |  |
| Cc1ccc(C(O)(CNC2CCN(c3c(F)cc4c(=O)c(C(=O)O)cn(C5CC5)c4c3Cl)C2)Cn2cncn2)cc1 (racemic) | 0.25 (≈ 0.43 µM) | 0.5 (≈ 0.861 µM) | 0.5 (≈ 0.861 µM) | 0.5 (≈ 0.861 µM) | 2 (≈ 3.44 µM) | 2 (≈ 3.44 µM) | 0.5 (≈ 0.861 µM) | 1 (≈ 1.72 µM) | 0.5 (≈ 0.861 µM) | 0.5 (≈ 0.861 µM) |  |  |
| O=C(O)c1cn(C2CC2)c2c(Cl)c(N3CCC(NCC(O)(Cn4cncn4)c4ccc(Cl)cc4Cl)C3)c(F)cc2c1=O (racemic) | 4 (≈ 6.29 µM) | 0.5 (≈ 0.786 µM) | 32 (≈ 50.3 µM) | 2 (≈ 3.15 µM) | 0.5 (≈ 0.786 µM) | 4 (≈ 6.29 µM) | 4 (≈ 6.29 µM) | 4 (≈ 6.29 µM) | 1 (≈ 1.57 µM) | 0.5 (≈ 0.786 µM) |  |  |
| OC(Cn1cncn1)(Cn1cncn1)c1ccc(F)cc1F [FLUCONAZOLE] | > 512 | > 512 | > 512 | > 512 | > 512 | > 512 | 0.5 (≈ 1.63 µM) | > 512 | > 512 | 0.5 (≈ 1.63 µM) |  |  |
| O=C(Cn1cncn1)c1ccc(F)cc1F | > 512 | 512 (≈ 2290 µM) | 512 (≈ 2290 µM) | 256 (≈ 1150 µM) | 512 (≈ 2290 µM) | 512 (≈ 2290 µM) | 512 (≈ 2290 µM) | 32 (≈ 143 µM) | 512 (≈ 2290 µM) | > 512 |  |  |
| Clc1ccc(C2(Cn3cncn3)CO2)c(Cl)c1 (racemic) | 256 (≈ 948 µM) | 64 (≈ 237 µM) | 32 (≈ 118 µM) | 128 (≈ 474 µM) | 32 (≈ 118 µM) | 256 (≈ 948 µM) | 32 (≈ 118 µM) | 256 (≈ 948 µM) | 64 (≈ 237 µM) | 16 (≈ 59.2 µM) |  |  |
| Clc1ccc(C2(Cn3cncn3)CO2)cc1Cl (racemic) | 256 (≈ 948 µM) | 64 (≈ 237 µM) | 16 (≈ 59.2 µM) | 128 (≈ 474 µM) | 16 (≈ 59.2 µM) | 128 (≈ 474 µM) | 64 (≈ 237 µM) | 128 (≈ 474 µM) | 32 (≈ 118 µM) | 16 (≈ 59.2 µM) |  |  |
| O=C(O)c1cn(C2CC2)c2c(Cl)c(N3CCC(NCC(O)(Cn4cncn4)c4ccc(F)cc4)C3)c(F)cc2c1=O (racemic) | 2 (≈ 3.42 µM) | 0.5 (≈ 0.855 µM) | 1 (≈ 1.71 µM) | 0.5 (≈ 0.855 µM) | 0.5 (≈ 0.855 µM) | 2 (≈ 3.42 µM) | 1 (≈ 1.71 µM) | 1 (≈ 1.71 µM) | 0.5 (≈ 0.855 µM) | 0.5 (≈ 0.855 µM) |  |  |
| O=C(O)c1cn(C2CC2)c2c(Cl)c(N3CCC(NCC(O)(Cn4cncn4)c4ccc(Cl)cc4)C3)c(F)cc2c1=O (racemic) | > 512 | > 512 | > 512 | > 512 | > 512 | > 512 | > 512 | 32 (≈ 53.2 µM) | 512 (≈ 851 µM) | > 512 |  |  |
| O=C(O)c1cn(C2CC2)c2c(Cl)c(N3CCC(NCC(O)(Cn4cncn4)c4ccc(F)cc4F)C3)c(F)cc2c1=O (racemic) | 0.25 (≈ 0.415 µM) | 0.5 (≈ 0.829 µM) | 0.5 (≈ 0.829 µM) | 0.5 (≈ 0.829 µM) | 0.5 (≈ 0.829 µM) | 0.5 (≈ 0.829 µM) | 0.5 (≈ 0.829 µM) | 1 (≈ 1.66 µM) | 0.25 (≈ 0.415 µM) | 0.5 (≈ 0.829 µM) | 2 |  |
| Clc1ccc(C2(Cn3cncn3)CO2)cc1 (racemic) | 256 (≈ 1090 µM) | 32 (≈ 136 µM) | 16 (≈ 67.9 µM) | 32 (≈ 136 µM) | 32 (≈ 136 µM) | 64 (≈ 272 µM) | 32 (≈ 136 µM) | 32 (≈ 136 µM) | 16 (≈ 67.9 µM) | 32 (≈ 136 µM) |  |  |
| Fc1ccc(C2(Cn3cncn3)CO2)cc1F (racemic) | 256 (≈ 1080 µM) | 64 (≈ 270 µM) | 32 (≈ 135 µM) | 64 (≈ 270 µM) | 8 (≈ 33.7 µM) | 256 (≈ 1080 µM) | 128 (≈ 540 µM) | 128 (≈ 540 µM) | 64 (≈ 270 µM) | 8 (≈ 33.7 µM) |  |  |
| O=C(O)c1cn(C2CC2)c2c(Cl)c(N3CCC(NCC(O)(Cn4cncn4)c4ccc(Cl)c(Cl)c4)C3)c(F)cc2c1=O (racemic) | 0.25 (≈ 0.393 µM) | 0.5 (≈ 0.786 µM) | 32 (≈ 50.3 µM) | 0.5 (≈ 0.786 µM) | 0.5 (≈ 0.786 µM) | 8 (≈ 12.6 µM) | 2 (≈ 3.15 µM) | 4 (≈ 6.29 µM) | 0.25 (≈ 0.393 µM) | 0.5 (≈ 0.786 µM) |  |  |
| Cc1ccc(C(=O)Cn2cncn2)cc1 | > 512 | > 512 | 256 (≈ 1270 µM) | 32 (≈ 159 µM) | > 512 | > 512 | > 512 | 32 (≈ 159 µM) | > 512 | > 512 |  |  |
| O=C(Cn1cncn1)c1ccc(F)c(F)c1 | > 512 | 512 (≈ 2290 µM) | 512 (≈ 2290 µM) | 256 (≈ 1150 µM) | 512 (≈ 2290 µM) | > 512 | > 512 | 64 (≈ 287 µM) | > 512 | 512 (≈ 2290 µM) |  |  |
| Fc1ccc(C2(Cn3cncn3)CO2)cc1 (racemic) | 128 (≈ 584 µM) | 64 (≈ 292 µM) | 8 (≈ 36.5 µM) | 128 (≈ 584 µM) | 8 (≈ 36.5 µM) | 256 (≈ 1170 µM) | 64 (≈ 292 µM) | 128 (≈ 584 µM) | 128 (≈ 584 µM) | 8 (≈ 36.5 µM) |  |  |
| O=C(Cn1cncn1)c1ccc(Cl)c(Cl)c1 | > 512 | 512 (≈ 2000 µM) | 512 (≈ 2000 µM) | 128 (≈ 500 µM) | 512 (≈ 2000 µM) | 256 (≈ 1000 µM) | > 512 | 32 (≈ 125 µM) | 256 (≈ 1000 µM) | 512 (≈ 2000 µM) |  |  |
| O=C(Cn1cncn1)c1ccc(Cl)cc1 | 512 (≈ 2310 µM) | 512 (≈ 2310 µM) | > 512 | 512 (≈ 2310 µM) | > 512 | 512 (≈ 2310 µM) | 512 (≈ 2310 µM) | > 512 | 512 (≈ 2310 µM) | > 512 |  |  |
| Cc1ccc(C2(Cn3cncn3)CO2)cc1 (racemic) | 512 (≈ 2380 µM) | 256 (≈ 1190 µM) | 8 (≈ 37.2 µM) | 256 (≈ 1190 µM) | 1 (≈ 4.65 µM) | 256 (≈ 1190 µM) | 256 (≈ 1190 µM) | 256 (≈ 1190 µM) | 256 (≈ 1190 µM) | 1 (≈ 4.65 µM) |  | 8 |
| O=C(Cn1cncn1)c1ccc(F)cc1 | > 512 | > 512 | > 512 | 512 (≈ 2500 µM) | > 512 | > 512 | > 512 | > 512 | > 512 | > 512 |  |  |
| O=C(N[C@H](CO)[C@H](O)c1ccc([N+](=O)[O-])cc1)C(Cl)Cl [CHLORAMPHENICOL] | 16 (≈ 49.5 µM) | 32 (≈ 99 µM) | 32 (≈ 99 µM) | 32 (≈ 99 µM) | 8 (≈ 24.8 µM) | 16 (≈ 49.5 µM) | > 512 | 32 (≈ 99 µM) | 32 (≈ 99 µM) | > 512 |  |  |
| O=C(Cn1cncn1)c1ccc(Cl)cc1Cl | > 512 | 512 (≈ 2000 µM) | 512 (≈ 2000 µM) | 256 (≈ 1000 µM) | > 512 | > 512 | 512 (≈ 2000 µM) | 128 (≈ 500 µM) | 512 (≈ 2000 µM) | > 512 |  |  |
| NC1CCN(c2c(F)cc3c(=O)c(C(=O)O)cn(C4CC4)c3c2Cl)C1 (configuration not stated) [CLINAFLOXACIN] | 1 (≈ 2.73 µM) | 1 (≈ 2.73 µM) | 0.5 (≈ 1.37 µM) | 0.5 (≈ 1.37 µM) | 0.5 (≈ 1.37 µM) | 0.5 (≈ 1.37 µM) | > 512 | 0.5 (≈ 1.37 µM) | 0.5 (≈ 1.37 µM) | > 512 |  |  |
| O=C(O)c1cn(C2CC2)c2c(Cl)c(N3CCC(NCC(O)(Cn4cncn4)c4ccc(F)c(F)c4)C3)c(F)cc2c1=O (racemic) | 0.5 (≈ 0.829 µM) | 0.5 (≈ 0.829 µM) | 0.5 (≈ 0.829 µM) | 0.5 (≈ 0.829 µM) | 0.5 (≈ 0.829 µM) | 0.5 (≈ 0.829 µM) | 0.5 (≈ 0.829 µM) | 1 (≈ 1.66 µM) | 0.5 (≈ 0.829 µM) | 0.5 (≈ 0.829 µM) |  |  |
